Laboratory results published in ChEMBL document CHEMBL4014276, “Diphenylurea derivatives for combating methicillin- and vancomycin-resistant Staphylococcus aureus” (Eur J Med Chem, 2017).
Converted amounts (≈) assume the structure as drawn. The source made the active and inactive calls. The rule behind the calls is not given here.

Tests used:
Staphylococcus aureus [1] = test: Bactericidal activity against methicillin-resistant Staphylococcus aureus USA400 infected in mouse J774 cells assessed as reduction in colony forming units at 16 ug/ml after 24 hrs by time kill assay relative to control; design: scale not given: the % may be the effect or the level left
Staphylococcus aureus [2] = test: Antibacterial activity against methicillin-resistant Staphylococcus aureus USA400 infected in Caenorhabditis elegans AU37 harboring (sek-1(km4);glp-4(bn2)I) mutant assessed as reduction in colony forming units at 10 ug/ml after 20 hrs by microscopic method relative to control; assay type: functional; design: scale not given: the % may be the effect or the level left
Summary of the method: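 C. elegans AU37 L4/adult worms infected on MRSA USA400 lawn 6 h, washed in M9; 15-25 worms per well treated with 10 µg/mL in triplicate for 20 h, PBS negative control; worms lysed with silicon carbide, plated on TSA with 5 µg/mL nalidixic acid, 37 °C 18 h; CFU per worm, Student's t-test with Holm-Sidak correction.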

[3] = Intrinsic clearance in human liver microsomes in absence of NADPH by LC-MS/MS method; assay type: ADME, microsome; details: read-out: CLH
[4] = Half life in human liver microsomes in absence of NADPH by LC-MS/MS method; assay type: ADME, microsome
[5] = Total AUC in naive Sprague-Dawley rat at 50 mg/kg ,po administered via gavage by LC-MS/MS method; assay type: ADME, organism-based; design: dose 50 mg/kg, time AUCmax, route oral; details: in vivo
Summary of the method: (§1)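 Male naïve rats, three animals; single oral gavage dose in 5% ethanol, 45% PEG 400, 50% water. Blood drawn into EDTA-K2 tubes over 24 h post dose; plasma protein-precipitated with acetonitrile, parent quantified by LC/MS/MS.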

Staphylococcus aureus [6] = test: Bactericidal activity against methicillin-resistant Staphylococcus aureus USA400 infected in mouse J774 cells assessed as reduction in colony forming units at 16 ug/ml after 8 hrs by time kill assay relative to control; design: scale not given: the % may be the effect or the level left
Staphylococcus aureus [7] = test: Bactericidal activity against methicillin-resistant Staphylococcus aureus USA400 NRS123 clinical isolate assessed as disruption of bacterial membrane by measuring leakage of 280 nM absorbing material at 5 times MIC after 30 mins by spectrophotometric method; assay type: functional
[8] = Half life in naive Sprague-Dawley rat at 50 mg/kg ,po administered via gavage by LC-MS/MS method; assay type: ADME, organism-based; details: in vivo
Summary of the method: as §1

[9] = Tmax in naive Sprague-Dawley rat at 50 mg/kg ,po administered via gavage by LC-MS/MS method; assay type: ADME, organism-based; details: in vivo
Summary of the method: as §1

Staphylococcus aureus [10] = test: Antibacterial activity against methicillin-resistant Staphylococcus aureus USA300 NRS384 clinical isolate after 20 hrs by broth microdilution method; assay type: functional; details: USA300 NRS384, 20 h
Summary of the method: (§2)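 CLSI broth microdilution in cation-adjusted Mueller Hinton broth; compounds serially diluted, triplicate samples; 37 °C, 20 h. MIC read visually as lowest concentration with no visible growth; mean of triplicate determinations reported.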

HaCaT = test: Cytotoxicity against human HaCaT cells up to 64 ug/ml after 2 hrs by MTS assay; assay type: cell-based
Summary of the method: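 Keratinocytes grown in DMEM with 10% FBS at 37 °C, 5% CO2; exposed in triplicate to 8, 16, 32 and 64 µg/mL for 2 h. DMSO-matched controls. MTS added for 4 h, absorbance at 490 nm. Viability expressed as % of DMSO-treated cells (mean of triplicate ± SD); one-way ANOVA with Dunnett's test, P < 0.05.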

[11] = Apparent permeability across basolateral to apical side in human Caco2 cells at 10 uM after 2 hrs by LC-MS/MS method; assay type: ADME, cell-based; details: Caco-2
[12] = Terminal elimination rate constant in naive Sprague-Dawley rat at 50 mg/kg ,po administered via gavage by LC-MS/MS method; assay type: ADME, organism-based; details: in vivo, read-out: LZ (converted)
Summary of the method: as §1

Staphylococcus aureus [13] = test: Bactericidal activity against methicillin-resistant Staphylococcus aureus USA300 NRS384 clinical isolate after 18 hrs by broth microdilution method; assay type: functional; details: USA300 NRS384, 18 h
Summary of the method: (§3)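 From MIC wells without visible growth, 5 uL spotted onto Tryptic soy agar, incubated 37 °C for at least 18 h; MBC taken as lowest concentration giving 99.9% growth inhibition.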

Staphylococcus aureus [14] = test: Bactericidal activity against methicillin-resistant Staphylococcus aureus USA400 infected in mouse J774 cells assessed as reduction in colony forming units at 16 ug/ml after 4 hrs by time kill assay relative to control; assay type: functional; design: scale not given: the % may be the effect or the level left
Summary of the method: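 J774 murine macrophages in DMEM/10% FBS infected with MRSA USA400 at MOI ~100:1 for 1 h, extracellular bacteria killed with gentamicin 50 µg/mL; treated at 16 µg/mL in triplicate; after 4, 8 or 24 h cells washed, lysed with 0.1% Triton X-100, plated for CFU; percent reduction versus untreated, t-test.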

Staphylococcus aureus [15] = test: Bactericidal activity against methicillin-resistant Staphylococcus aureus USA400 NRS123 clinical isolate after 18 hrs by broth microdilution method; assay type: functional; details: USA400 NRS123, 18 h
Summary of the method: as §3

Staphylococcus aureus [16] = test: Antibacterial activity against methicillin-resistant Staphylococcus aureus USA400 NRS123 clinical isolate preincubated followed by bacterial subculturing for 2 weeks; assay type: functional
Staphylococcus aureus [17] = test: Bactericidal activity against methicillin-resistant Staphylococcus aureus USA100 NRS382 clinical isolate after 18 hrs by broth microdilution method; assay type: functional; details: USA100 NRS382, 18 h
Summary of the method: as §3

Staphylococcus aureus [18] = test: Bactericidal activity against methicillin-resistant Staphylococcus aureus USA200 NRS383 clinical isolate after 18 hrs by broth microdilution method; assay type: functional; details: USA200 NRS383, 18 h
Summary of the method: as §3

Staphylococcus aureus [19] = test: Antibacterial activity against methicillin-resistant Staphylococcus aureus USA300 NRS384 clinical isolate preincubated followed by bacterial subculturing for 2 weeks; assay type: functional
Staphylococcus aureus [20] = test: Bactericidal activity against Staphylococcus aureus RN4220 NRS107 clinical isolate after 18 hrs by broth microdilution method; assay type: functional; details: RN4220 NRS107, 18 h
Summary of the method: as §3

Staphylococcus aureus [21] = test: Bactericidal activity against vancomycin-resistant Staphylococcus aureus VRSA10 after 18 hrs by broth microdilution method; assay type: functional; details: VRSA10, 18 h
Summary of the method: as §3

Staphylococcus aureus [22] = test: Antibacterial activity against methicillin-resistant Staphylococcus aureus USA100 NRS382 clinical isolate preincubated followed by bacterial subculturing for 2 weeks; assay type: functional
[23] = Efflux ratio of apparent permeability across basolateral to apical over apical to basolateral side in human Caco2 cells at 10 uM after 2 hrs by LC-MS/MS method; assay type: ADME, cell-based; details: Caco-2
Staphylococcus aureus [24] = test: Antibacterial activity against vancomycin-resistant Staphylococcus aureus VRSA4 after 20 hrs by broth microdilution method; assay type: functional; details: VRSA4, 20 h
Summary of the method: as §2

[25] = Mean residence time in naive Sprague-Dawley rat at 50 mg/kg ,po administered via gavage by LC-MS/MS method; assay type: ADME, organism-based; details: in vivo
Summary of the method: as §1

[26] = Apparent permeability across apical to basolateral side in human Caco2 cells at 10 uM after 2 hrs by LC-MS/MS method; assay type: ADME, cell-based; details: Caco-2
[27] = Cmax in naive Sprague-Dawley rat at 50 mg/kg ,po administered via gavage by LC-MS/MS method; assay type: ADME, organism-based; design: dose 50 mg/kg, route oral; details: in vivo
Summary of the method: as §1

Staphylococcus aureus [28] = test: Antibacterial activity against methicillin-resistant Staphylococcus aureus USA200 NRS383 clinical isolate preincubated followed by bacterial subculturing for 2 weeks; assay type: functional
Staphylococcus aureus [29] = test: Antibacterial activity against methicillin-resistant Staphylococcus aureus USA400 NRS123 clinical isolate after 20 hrs by broth microdilution method; assay type: functional; details: USA400 NRS123, 20 h
Summary of the method: as §2

## C/C(=N\NC(=N)N)c1ccc(NC(=O)Nc2ccc(OC3CCCCCC3)cc2)cc1
Staphylococcus aureus [1]
  Activity: 69%
Staphylococcus aureus [2]
  Activity: >50%
[3]
  microsomal CLint: 42.9 µL/min/mg
[4]
  half-life: 0.897 h
[5]
  AUC: 384 ng·h/mL
Staphylococcus aureus [6]
  Activity: 35.7%
Staphylococcus aureus [7]
  Activity: inactive
[8]
  half-life: 16 h
[9]
  Tmax: 9.33 h
Staphylococcus aureus [10]
  MIC: 2 µg/mL (≈ 4.73 µM)
HaCaT
  Activity: Non-Toxic
[11]
  Papp B→A at 2 h, 10 µM: 51.9 ×10⁻⁶ cm/s
[12]
  k el: 1.25e-05 s⁻¹
Staphylococcus aureus [13]
  MBC: 4 µg/mL (≈ 9.47 µM)
Staphylococcus aureus [14]
  Activity: 5%
Staphylococcus aureus [15]
  MBC: 4 µg/mL (≈ 9.47 µM)
Staphylococcus aureus [16]
  Activity: Active
Staphylococcus aureus [17]
  MBC: 4 µg/mL (≈ 9.47 µM)
Staphylococcus aureus [18]
  MBC: 4 µg/mL (≈ 9.47 µM)
Staphylococcus aureus [19]
  Activity: Active
Staphylococcus aureus [20]
  MBC: 4 µg/mL (≈ 9.47 µM)
Staphylococcus aureus [21]
  MBC: 8 µg/mL (≈ 18.9 µM)
Staphylococcus aureus [22]
  Activity: Active
[23]
  efflux ratio at 2 h, 10 µM: > 1000
Staphylococcus aureus [24]
  MIC: 2 µg/mL (≈ 4.73 µM)
[25]
  MRT: 28.4 h
[26]
  Papp A→B at 2 h, 10 µM: 0.039 ×10⁻⁶ cm/s
[27]
  Cmax: 16.3 ng/mL
Staphylococcus aureus [28]
  Activity: Active
Staphylococcus aureus [29]
  MIC: 4 µg/mL (≈ 9.47 µM)
